Assay [1] can be described thus: Her2 expression decrease, cell viability multiplex – SKBR3 breast tumor cells, AlphaScreen, ATP viability, primary screen (AID 461).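 As to Her2 level: lower value means less Her2 protein in the cells.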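 As to viability: percent of carrier control wells set as 100% viability.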 The following applies: SKBR3 Her2 protein level, 18-24 h, measured here: SKBR3 viability, ATP luminescence, at 10 µM.
Assay [2] addresses Receptor tyrosine-protein kinase erbB-2 (Homo sapiens) (UniProt P04626). The assay is described as above. Particulars: 18-24 h, at 10 µM, stronger effect = lower value.
Assay [3] in a line: reduced viability of SK-BR-3 breast cancer cells – cell-based, 24 h, human, pilot screen (AID 572;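 active = viability at or below 10% of carrier control in both of two separate runs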;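 also: compound exposure lasted between 18 and 24 h rather than exactly 24 h; 100% = carrier-treated control wells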). Particulars: SK-BR-3 viability, CellTiter-Glo luminescence, at 10 µM, stronger effect = lower value. On the technique in general: ATP-based viability assays read luminescence as a measure of living cells.
Assay [4] can be described thus: HUVEC growth inhibition – cell-based, human, primary screen (AID 575;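 active = viability at or below 30% in both replicate assays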;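 also: 100% = median of untreated cell wells with 0.1% DMSO on each plate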). Particulars: HUVEC proliferation, CellTiter-Glo luminescence, 72 h; at 10 µM; stronger effect = lower value. A digest of the protocol: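 Test system: primary human umbilical vein endothelial cells. Quantity: 1250 cells/well. Compound: single 10 µM dose, 0.1% DMSO, from 5x medium stock. Timing: 72 h treatment at 37 °C. Detection: ATP-based CellTiter-Glo luminescent read. Benchmarks: vehicle and MePR control wells. Format: 384-well plates coated with collagen.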

The nature of assay [5]: H69AR cell proliferation blockers – human, duplicate replicates, primary screen (AID 580;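 active = viability at or under a set limit in both replicates, limit being median viability minus 3 SD, cut at about 48% in these data, passing the limit was not always enough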;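 also: 100% = mean luminescence of untreated wells and 0% = no signal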). The following applies: H69AR lung tumor cells viability, ATP luminescence, 72 h; at 10 µM; stronger effect = lower value.
Assay [6] is described as follows: MRP1 drug-resistance reversers in H69AR cells – cell-based, doxorubicin co-treatment, pilot screen (AID 601;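 active = viability loss from added drug above about 55%, and viability with drug at most 40%, in both replicates, limit read from the data, passing the limit was not always enough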). Particulars: CellTiter-Glo, 72 h, at 10 µM; for differential viability (reversal): stronger effect = higher value.
A short description of assay [7]: yeast transport mutant growth inhibition pilot in 384-well plates, post-Golgi transport modulator project (AID 636; in the data active = inhibition above about 31%). The following applies: absorbance 615 nm, about 18 h, stronger effect = higher value.
Assay [8] can be described thus: growth suppression of yeast trafficking mutant, preliminary HTS, modulators of trafficking downstream of Golgi apparatus project, 1536-format plate, OD 615 nm (AID 637; in the data active = inhibition above about 30%). Particulars: yeast transport mutant growth, absorbance 615 nm, 18 h; stronger effect = higher value.
The mark [9] stands for this setting: H69AR cells + 2 uM doxorubicin, measured here: viability with 2 uM doxorubicin, stronger effect = lower value.
The mark [10] stands for this setting: H69AR cells, compound alone cytotoxicity.

Active and inactive are the calls of the source.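 The calls were made as follows, unless noted: active = Her2 level under about 52% in both replicate screens, with viability over 70% of control (limit read from the data); inconclusive = Her2 under the limit in one screen only, or viability under 70%; inactive = Her2 level above the set limit.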

Sequence of Receptor tyrosine-protein kinase erbB-2 (Homo sapiens) (P04626 whole entry, looked up): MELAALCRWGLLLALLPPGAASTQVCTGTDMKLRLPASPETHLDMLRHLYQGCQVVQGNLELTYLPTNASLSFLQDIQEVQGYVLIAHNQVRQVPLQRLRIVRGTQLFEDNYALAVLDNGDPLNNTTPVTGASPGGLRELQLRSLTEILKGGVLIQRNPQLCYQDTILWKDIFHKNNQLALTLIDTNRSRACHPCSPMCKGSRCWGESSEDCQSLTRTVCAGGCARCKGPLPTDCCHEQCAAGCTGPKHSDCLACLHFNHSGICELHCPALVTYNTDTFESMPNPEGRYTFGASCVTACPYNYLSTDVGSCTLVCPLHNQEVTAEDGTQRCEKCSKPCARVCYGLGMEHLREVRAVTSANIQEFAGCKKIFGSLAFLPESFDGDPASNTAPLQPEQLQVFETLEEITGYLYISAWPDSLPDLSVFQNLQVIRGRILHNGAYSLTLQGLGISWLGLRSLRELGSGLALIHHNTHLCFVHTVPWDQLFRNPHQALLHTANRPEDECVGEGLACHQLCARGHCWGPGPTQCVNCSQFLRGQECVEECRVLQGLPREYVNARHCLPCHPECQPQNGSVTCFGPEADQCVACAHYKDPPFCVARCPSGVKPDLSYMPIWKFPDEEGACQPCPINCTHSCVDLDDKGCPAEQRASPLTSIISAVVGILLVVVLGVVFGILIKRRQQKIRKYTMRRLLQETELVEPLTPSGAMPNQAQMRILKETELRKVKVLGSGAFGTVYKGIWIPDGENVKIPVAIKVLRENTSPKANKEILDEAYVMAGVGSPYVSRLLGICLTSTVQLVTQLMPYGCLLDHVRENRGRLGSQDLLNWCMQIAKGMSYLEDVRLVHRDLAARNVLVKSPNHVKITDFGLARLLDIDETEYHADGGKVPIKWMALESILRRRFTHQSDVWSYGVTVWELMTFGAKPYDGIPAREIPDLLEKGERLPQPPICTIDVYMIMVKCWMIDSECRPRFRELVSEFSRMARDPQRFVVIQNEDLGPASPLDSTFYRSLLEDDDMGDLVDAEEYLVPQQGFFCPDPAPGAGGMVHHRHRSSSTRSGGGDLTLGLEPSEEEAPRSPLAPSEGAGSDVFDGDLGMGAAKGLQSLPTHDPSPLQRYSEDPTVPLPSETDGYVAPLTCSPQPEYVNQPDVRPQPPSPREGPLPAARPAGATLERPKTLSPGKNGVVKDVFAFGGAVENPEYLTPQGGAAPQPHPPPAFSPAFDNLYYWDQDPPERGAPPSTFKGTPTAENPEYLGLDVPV

`CCOc1cc2[nH]c(=S)n(CC3CCCO3)c(=O)c2cc1OCC` (stereo not given): the viability (usually a read-out of living cells in per cent, often relative to untreated cells) is 105% in assay [1]; 105% (inactive) in assay [3]; 88.3% (inactive) in assay [4]; 87.8% (inactive) in assay [5]; 80.7% in assay [6] (setting [9]); 87.8% in assay [6] (setting [10]). Also, the Her2 level in assay [2] is 103% (inactive). Moreover, the differential viability (reversal) in assay [6] (H69AR cells + 2 uM doxorubicin) was 7.12% (inactive). Besides, the results for the inhibition in assay [7] and in assay [8] were -4.46% (inactive) and -3.77% (inactive), respectively.

With `Cc1nn(C)cc1/C=N/O`, the viability in assay [1] is 100%; in assay [3], 100% (inactive); in assay [4], 95.8% (inactive); in assay [5], 104% (inactive); in assay [6] (setting [9]), 96.5%; in assay [6] (setting [10]) it was 104%. Further, the Her2 level in assay [2] is 105% (inactive). The differential viability (reversal) in assay [6] (H69AR cells + 2 uM doxorubicin) is 7.1% (inactive). Also, the inhibition (as a rule, the relative decrease from the control value, in per cent) in assay [7] is -7.47% (inactive); in assay [8], 1.45% (inactive).

As to `CCOC(=O)N1CCN(C(=O)c2ccc(N3C(=O)CCC3=O)cc2)CC1`, the viability in assay [1] is 110%; in assay [3] it was 110% (inactive); in assay [4] it was 104% (inactive); in assay [5], 105% (inactive); in assay [6] (setting [9]), 87.6%; in assay [6] (setting [10]), 105%. In assay [2], the Her2 level was 110% (inactive). Also, the differential viability (reversal) in assay [6] (H69AR cells + 2 uM doxorubicin) is 17.4% (inactive). Also, the results for the inhibition in assay [7] and in assay [8] were -7.03% (inactive) and -9.83% (inactive), respectively.

In the case of `Cc1cc(C)c2oc(=O)cc(CN3CCOCC3)c2c1`, the viability was 102% in assay [1]; 102% (inactive) in assay [3]; 87.3% (inactive) in assay [4]; 91.4% (inactive) in assay [5]; 87.9% in assay [6] (setting [9]); 91.4% in assay [6] (setting [10]). The Her2 level in assay [2] is 97% (inactive). Also, the differential viability (reversal) in assay [6] (H69AR cells + 2 uM doxorubicin) was 3.58% (inactive). In addition, the inhibition in assay [7] was -6.93% (inactive); in assay [8], 2.26% (inactive).

With `CCC(=O)N1CCc2cc(S(=O)(=O)CCC(=O)Nc3nc(C)cs3)ccc21`, the viability was 106% in assay [1]; 106% (inactive) in assay [3]; 90.5% (inactive) in assay [4]; 74.4% (inactive) in assay [5]; 66.8% in assay [6] (setting [9]); 74.4% in assay [6] (setting [10]). Besides, the Her2 level in assay [2] is 85% (inactive). The differential viability (reversal) in assay [6] (H69AR cells + 2 uM doxorubicin) is 7.69% (inactive). In addition, the figures for the inhibition in assay [7] and in assay [8] were -4.8% (inactive) and -5.9% (inactive), respectively.

Take `Cc1ccc2c(c1)sc1ncc(NC(=O)c3ccccc3)c(=O)n12`: the viability in assay [1] was 88.5%; in assay [3], 88.5% (inactive); in assay [4], 114% (inactive); in assay [5], 91.7% (inactive); in assay [6] (setting [9]), 88.3%; in assay [6] (setting [10]), 91.7%. In addition, the Her2 level in assay [2] was 87% (inactive). Moreover, the differential viability (reversal) in assay [6] (H69AR cells + 2 uM doxorubicin) was 3.43% (inactive). For the same molecule, the inhibition was -0.67% (inactive) in assay [7] and 0.66% (inactive) in assay [8].

For the molecule `CC(C)COc1ccc(-c2nnn(CC(=O)N3CCCC3)n2)cc1`, the viability was 86% in assay [1]; 86% (inactive) in assay [3]; 108% (inactive) in assay [4]; 104% (inactive) in assay [5]; 88.9% in assay [6] (setting [9]); 104% in assay [6] (setting [10]). Besides, the Her2 level in assay [2] was 85% (inactive). Also, in assay [6] (H69AR cells + 2 uM doxorubicin), the differential viability (reversal) is 14.9% (inactive). In addition, the inhibition was -8.67% (inactive) in assay [7] and 16.9% (inactive) in assay [8].

In the case of `C=CCn1c(COc2cccc(C)c2)nnc1SCC(=O)NC(=O)NCc1ccco1`, the viability in assay [1] was 108%; in assay [3], 108% (inactive); in assay [4] it was 78.4% (inactive); in assay [5], 78.2% (inactive); in assay [6] (setting [9]) it was 81.3%; in assay [6] (setting [10]) it was 78.2%. In addition, the Her2 level in assay [2] was 95% (inactive). The differential viability (reversal) in assay [6] (H69AR cells + 2 uM doxorubicin) is -3.14% (inactive). In addition, the inhibition is -5.07% (inactive) in assay [7] and -0.48% (inactive) in assay [8].

For the molecule `CCn1nnnc1SCC(=O)N1CCOCC1`, the viability in assay [1] was 116%; in assay [3], 116% (inactive); in assay [4], 101% (inactive); in assay [5], 97.6% (inactive); in assay [6] (setting [9]) it was 86.3%; in assay [6] (setting [10]), 97.6%. Besides, in assay [2], the Her2 level is 91% (inactive). The differential viability (reversal) in assay [6] (H69AR cells + 2 uM doxorubicin) is 11.3% (inactive). The figures for the inhibition in assay [7] and in assay [8] were -4.53% (inactive) and 3.44% (inactive), respectively.

On to `Cn1c2c(c(=O)[nH]c1=O)C(NC(=O)c1ccco1)(C(F)(F)F)C(=O)N2` (stereo not given), for which the viability is 112% in assay [1]; 112% (inactive) in assay [3]; 93.3% (inactive) in assay [4]; 96.5% (inactive) in assay [5]; 92.3% in assay [6] (setting [9]); 96.5% in assay [6] (setting [10]). Moreover, the Her2 level in assay [2] was 118% (inactive). Also, the differential viability (reversal) in assay [6] (H69AR cells + 2 uM doxorubicin) is 4.25% (inactive). Also, the results for the inhibition in assay [7] and in assay [8] were -1.45% (inactive) and 0.66% (inactive), respectively.

Turning to `CC(C)=CCC(C)(C)C1OCCN1C(=O)c1ccccc1` (stereo not given), the viability in assay [1] was 84.5%; in assay [3] it was 84.5% (inactive); in assay [4], 82.4% (inactive); in assay [5], 98% (inactive); in assay [6] (setting [9]), 89.3%; in assay [6] (setting [10]), 98%. For the same molecule, the Her2 level in assay [2] is 99% (inactive). Further, in assay [6] (H69AR cells + 2 uM doxorubicin), the differential viability (reversal) was 8.65% (inactive). The results for the inhibition in assay [7] and in assay [8] were -3.77% (inactive) and 2.3% (inactive), respectively.

Turning to `COc1ccccc1CCNC(=O)C1CCCO1` (stereo not given), the viability in assay [1] is 108%; in assay [3] it was 108% (inactive); in assay [4], 92.1% (inactive); in assay [5], 98.9% (inactive); in assay [6] (setting [9]), 91.7%; in assay [6] (setting [10]) it was 98.9%. In addition, the Her2 level in assay [2] is 97% (inactive). In addition, the differential viability (reversal) in assay [6] (H69AR cells + 2 uM doxorubicin) was 7.17% (inactive). Further, the inhibition was -6.18% (inactive) in assay [7] and -11.3% (inactive) in assay [8].

Take `COCCN(C(=O)CNC(=O)c1ccco1)C(C(=O)NC1CCCCC1)c1cccc(OC)c1` (stereo not given): the viability in assay [1] was 96%; in assay [3], 96% (inactive); in assay [4], 88.1% (inactive); in assay [5], 102% (inactive); in assay [6] (setting [9]), 89.6%; in assay [6] (setting [10]), 102%. For the same molecule, the Her2 level in assay [2] is 103% (inactive). The differential viability (reversal) in assay [6] (H69AR cells + 2 uM doxorubicin) was 12.6% (inactive). Also, the inhibition in assay [7] was -1.3% (inactive); in assay [8], -1.17% (inactive).

As to `O=C1OC(N2CCN(c3ccccn3)CC2)c2ccccc21` (stereo not given), the viability in assay [1] was 94%; in assay [3] it was 94% (inactive); in assay [4] it was 105% (inactive); in assay [5], 96.8% (inactive); in assay [6] (setting [9]) it was 89.4%; in assay [6] (setting [10]), 96.8%. Besides, the Her2 level in assay [2] is 80.5% (inactive). Further, the differential viability (reversal) in assay [6] (H69AR cells + 2 uM doxorubicin) was 7.36% (inactive). In addition, the inhibition in assay [7] is -4.53% (inactive); in assay [8], 1.48% (inactive).

Take `COC(=O)c1[nH]c(C)c(/C(O)=C2\C(=O)C(=O)N(CCN(C)C)C2c2ccccc2OC)c1C` (stereo not given): the viability was 88% in assay [1]; 88% (inactive) in assay [3]; 79% (inactive) in assay [4]; 84.3% (inactive) in assay [5]; 82.9% in assay [6] (setting [9]); 84.3% in assay [6] (setting [10]). The Her2 level in assay [2] was 114% (inactive). Besides, the differential viability (reversal) in assay [6] (H69AR cells + 2 uM doxorubicin) is 1.34% (inactive). Also, the inhibition in assay [7] was -6.89% (inactive); in assay [8], -1.5% (inactive).
